SIRT5 inh = blocks human SIRT5 desuccinylation of peptide; inhibition, % at 15 µM; 1.1% of 330,000 active; Purified SirT5, succinyl-peptide AMC, trypsin-coupled fluorescence; in the data active means inhibition above about 15%
UCH37 inh = inhibitors of human deubiquitinating enzyme UCH37. Q9Y5K5. purified proteasome/UCH37, Ub-AMC cleavage fluorescence. inhibition, % (concentration not given with the values). 0.33% of 330,000 active;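 active means mean inhibition over replicate wells above about 20%, limit read from the data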
Target sequence (Q9Y5K5 whole entry, looked up): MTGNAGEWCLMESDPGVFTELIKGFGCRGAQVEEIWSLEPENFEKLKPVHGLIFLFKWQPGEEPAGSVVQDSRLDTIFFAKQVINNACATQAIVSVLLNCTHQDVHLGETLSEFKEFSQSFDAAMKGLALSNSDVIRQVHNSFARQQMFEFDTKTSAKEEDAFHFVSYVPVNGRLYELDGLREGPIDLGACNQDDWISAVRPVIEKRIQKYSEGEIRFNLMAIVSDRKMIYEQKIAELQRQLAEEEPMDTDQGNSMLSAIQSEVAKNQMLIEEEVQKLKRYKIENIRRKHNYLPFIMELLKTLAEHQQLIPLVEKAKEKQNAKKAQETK
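Test system – human UCH37 enzyme supplied as purified proteasome complex · Incubation – 30 min preincubation with enzyme, 25 min cleavage at room temperature · Detection – AMC fluorescence from Ub-AMC cleavage, excitation 355 nm, emission 460 nm · Benchmarks – no-proteasome wells (full inhibition) and compound-free wells (no inhibition)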
FGF22 binding = shifts melting point of recombinant human FGF22. Q9HCT0. recombinant FGF22 thermal shift, SYPRO orange fluorescence; percent of sucrose octasulfate shift, DMSO zero. activity (Tm shift, normalised), % at 9.99 µM. 1.5% of 340,000 active. AID 651658;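 active means mean Tm shift, scaled 0 neutral to 100 positive control, at about 1.3% or above, every replicate too, limit read from the data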
Target sequence (Q9HCT0 whole entry, looked up): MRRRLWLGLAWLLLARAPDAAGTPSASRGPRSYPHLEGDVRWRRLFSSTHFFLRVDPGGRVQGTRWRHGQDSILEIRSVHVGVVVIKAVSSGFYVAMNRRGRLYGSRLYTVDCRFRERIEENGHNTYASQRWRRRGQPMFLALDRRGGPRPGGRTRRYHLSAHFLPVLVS
Casp6 inh = blocks human caspase-6 cleavage activity; purified caspase-6, Z-VEID-R110 cleavage fluorescence; inhibition, % at 12.5 µM; 0.53% of 350,000 active; AID 686996;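 active means mean inhibition across replicates at least about 35%, with every replicate also reaching that limit, limit read from the data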
NSD2 HMT inh = NSD2 (human) methyltransferase inhibition; NSD2 peptide methylation, AlphaScreen, 120 min; inhibition, % at 12.5 µM; 0.54% of 310,000 active; in the data active means inhibition above about 50%
AlphaScreen art = interferes with AlphaScreen signal, flagging NSD2 false positives | AC35, µM (doses to about 10 µM) | shares compounds with NSD2 HMT inh | 9.4% of 1,500 active | AlphaScreen artifact counterscreen, preloaded methylated H4 peptide; call rule not given here
Hits are given with their value; 0 = inactive; - = no result given. An excerpt weighted towards active compounds, which were near 2.6% of everything screened.

SMILES | SIRT5 inh | UCH37 inh | FGF22 binding | Casp6 inh | NSD2 HMT inh | AlphaScreen art
CN(C)c1ccc2cc(S(=O)(=O)O)cc(O)c2c1 | 22 | 0 | 0 | 78 | 63 | 0.97µM
COc1ccc(CNC(=O)CN(c2ccc(C)cc2)S(=O)(=O)c2c(C)noc2C)cc1 | 0 | 0 | 0 | 0 | 63 | 0
CN(c1ccc(OCC(=O)OCC(=O)Nc2ccccc2)cc1)S(=O)(=O)c1ccc(F)cc1 | - | 0 | - | - | 0 | -
CC(C)Sc1nnc([C@H](Cc2c[nH]c3ccccc23)NC(=O)OC(C)(C)C)o1 | - | 0 | - | - | 54.5 | 0
N#Cc1ccc(OCC(=O)NN=C(CCC(=O)O)c2cccs2)cc1 | - | 0 | - | - | - | -
O=C(O)CSc1c(O)c2ccccc2[nH]c1=O | 0 | 0 | 0 | 0 | 0 | -
C/C=C/c1ccc2c(c1)O[C@H](CN(C)C(=O)c1ccc3c(c1)OCO3)[C@H](C)CN([C@H](C)CO)S2(=O)=O | 0 | - | 0 | 0 | - | -
CN(C)CCCNC(=O)[C@H]1[C@H](CO)[C@H]2Cn3c(ccc(-c4ccncc4)c3=O)[C@@H]1N2C(=O)C1CC1 | 0 | - | 0 | 0 | - | -
COc1ccc(NS(=O)(=O)c2cc(NC(=O)COc3ccccc3)ccc2N2CCOCC2)cc1 | - | 0 | 0 | 0 | 60 | 0
Cc1cccnc1NC(=O)c1ccc(S(=O)(=O)N2CC(C)OC(C)C2)cc1 (stereo not given) | 0 | 0 | 0 | 0 | 50 | 0
CCN(CC)S(=O)(=O)c1cccc2nsnc12 | - | 0 | - | - | 0 | -
O=C(Nc1ccccc1)OCCCCOC(=O)Nc1ccccc1 | 0 | 0 | 0 | 0 | 54.6 | 0
Oc1ccc(-c2csc(Nc3cccc4ccccc34)n2)cc1O | 0 | 0 | 0 | 43 | 51 | 0
CCN(CC)C(=O)COc1ccc2oc(C)c(C(=O)OC(C)C)c2c1 | - | 0 | - | - | 114 | 0
Cn1cc(-c2ccccc2C(N)=O)c(=O)c2ccccc21 | 0 | 0 | 0 | 0 | 56 | 0
Cc1ccc(S(=O)(=O)Nc2ccc3c(c2)C(=O)N([C@@H](C)CO)C[C@H](C)[C@H](CN(C)C(=O)Cc2ccccc2)OCCCC[C@H](C)O3)cc1 | 0 | - | - | 0 | - | -
CCCNc1ncnc2[nH]ncc12 | 0 | 0 | 0 | 0 | 0 | -
Cc1cc(C)cc(NC(=S)N2CCN(c3ncccn3)CC2)c1 | 0 | - | 0 | - | 0 | -
CCOC(=O)C1=CCN(S(=O)(=O)c2ccc(C)cc2)C1c1ccc(C)cc1 (stereo not given) | 0 | - | 0 | 0 | - | -
NC(=NOC(=O)c1ccccc1F)c1ccc([N+](=O)[O-])cc1 | - | 0 | - | - | - | -
COc1ccc(CN(C)C[C@@H]2Oc3ccc(NC(=O)CCN4CCOCC4)cc3CC(=O)N([C@H](C)CO)C[C@H]2C)cc1 | - | - | 0 | 0 | - | -
CCOC(=O)c1ccc(S(=O)(=O)N2CCN(c3ccccn3)CC2)cc1 | 0 | 0 | 0 | 0 | 50.6 | 0
O=C1C(=O)c2cccnc2-c2ncccc21 | 0 | - | 0 | 61.0 | 144.8 | 0
OCCN(CC(O)COc1ccccc1)CC(O)Cn1ccc2ccccc21 (stereo not given) | 0 | 0 | 0 | 0 | 0 | -
CCCCn1c(NS(=O)(=O)c2ccc(C)cc2)c(S(=O)(=O)c2ccccc2)c2nc3ccccc3nc21 | - | 0 | 0 | 0 | 126.6 | 0
SMILES | SIRT5 inh | UCH37 inh | FGF22 binding | Casp6 inh | NSD2 HMT inh | AlphaScreen art
Cc1c(C)n(Cc2ccccc2)c2ccc(C(=O)OCCCN(C)C)cc12 | 0 | 0 | 0 | 0 | 90.4 | 0
COCC(=O)N1CCC2(CC1)CN(S(C)(=O)=O)[C@@H](CO)c1[nH]c3cc(OC)ccc3c12 | - | - | 0 | - | - | -
O=C(O)COc1ccc(/C=C/C(=O)c2ccc3ccccc3c2)cc1 | - | 0 | - | - | 87.6 | 0
O=C(COc1ncnc2c(Cl)cc(Cl)cc12)N1CCCCC1 | 0 | 0 | - | 0 | 53.3 | 0
COc1cccc(CNC(=S)Nc2ccc(Cl)cc2C)c1 | 0 | 0 | 0 | 0 | 75 | 0
O=C(Cc1ccccc1Cl)NC1(O)C(=O)c2ccccc2C1=O | 0 | - | 0 | 0 | 93.7 | 0
COc1ccc(CN(C)C[C@H]2OCCCC[C@H](C)Oc3ccc(NC(=O)Nc4ccc5c(c4)OCO5)cc3C(=O)N([C@@H](C)CO)C[C@@H]2C)cc1 | 0 | - | 0 | 0 | - | -
Cc1ccc(S(=O)(=O)NC(C(=O)N2CCN(S(=O)(=O)c3cccc(F)c3)CC2)C(C)C)cc1 (stereo not given) | 0 | 0 | 0 | 0 | 94 | 0
C[C@@H]1CN([C@@H](C)CO)C(=O)Cc2cc(NC(=O)c3ccncc3)ccc2O[C@@H]1CN(C)CC1CCCCC1 | 0 | - | 0 | 0 | - | -
CC(C)NC(=O)N[C@H]1CC[C@H](CC(=O)NCCN2CCCC2)O[C@@H]1CO | 0 | - | 0 | 0 | - | -
O=[N+]([O-])c1cc2ncccc2c2ncccc12 | 0 | - | 0 | 0 | 56 | 0
CCN=C1S/C(=C\c2ccc(-c3cccc(C(=O)O)c3)o2)C(=O)N1CC | - | 0 | - | - | 0 | -
Cc1cc(SCC(=O)Nc2cccnc2Cl)nc2ccccc12 | 0 | 0 | 0 | 0 | 64.9 | 0
COc1ccc(NC(=O)N2C[C@@H](O)COC[C@@H]3O[C@@H](CC(=O)NC4Cc5ccccc5C4)CC[C@H]32)cc1 | 0 | - | 0 | 0 | - | -

Bioassay records (PubChem)
